Measurements gathered from unrelated publications.
Lines come from different studies, so protocols differ.
Target: Sodium-dependent serotonin transporter (SLC6A4, Homo sapiens, UniProt P31645)

OC(c1ccc(F)cc1)C(F)(F)CCN1CCC(O)(c2ccc(Cl)cc2)CC1 (racemic) — Ki (ligand displacement; radioligand): 1.99 µM
CNc1nc(C#Cc2ccc(Br)s2)nc2c1ncn2[C@H]1[C@H](O)[C@H](O)[C@]2(C(=O)OC)C[C@H]12 — Ki (ligand displacement; radioligand; cell membranes): > 10 µM
CN[C@@H](C)C(=O)c1ccccc1 — EC50 (calcium signal; agonist; fluorescence): 15.3 µM
COc1cc(C(=O)N2CC[C@@H](O)[C@@H](N)C2)cc2nc(-c3cc4ccccc4n3CC3CC3)n(C)c12 — IC50 (transporter uptake): 50.1 µM
C[C@H](N)Cn1ncc2ccc3c(c21)CCCO3 — Ki (ligand displacement; radioligand): 62.5 µM
Clc1ccc2c(C3=CCN(CCc4c[nH]c5ccccc45)CC3)c[nH]c2c1 — IC50 (ligand displacement; radioligand; cell membranes): 0.0255 µM
CC(N)CCc1ccccc1Cl (stereo not shown) — Ki (transporter uptake; inhibitor; radiometric): 24 µM
CNC(C)(C)C(=O)c1ccccc1 — EC50 (calcium signal; agonist; fluorescence): 12.9 µM
CNc1nc2cc(OCCCCN3CCN(c4cccc(Cl)c4Cl)CC3)ccc2s1 — Ki (ligand displacement; radioligand): 0.45 µM
Clc1ccc2c(C3CCN(CCc4c[nH]c5ccccc45)CC3)c[nH]c2c1 — Ki (transporter uptake; inhibitor; radiometric): 0.053 µM
CCOC(=O)[C@@]12C[C@@H]1[C@@H](n1cnc3c(NC)nc(C#Cc4ccc(Cl)s4)nc31)[C@H](O)[C@@H]2O — Ki (ligand displacement; radioligand; cell membranes): > 10 µM
CC(=O)N1C[C@@H](CCN2CC=C(c3c[nH]c4cc(Cl)ccc34)CC2)c2ccccc21 — IC50 (ligand displacement; radioligand; cell membranes): 0.0438 µM
C[C@@H](NC(=O)[C@@H](N)Cc1ccc(O)cc1)C(=O)NCC(=O)N[C@@H](Cc1ccccc1)C(=O)N(C)CCC[C@@]1(c2ccc(F)cc2)OCc2cc(C#N)ccc21 — Ki (ligand displacement; radioligand): 0.28 µM
